The source made the active and inactive calls. No cut-off for these calls is given here.
Columns and labels:
B2 bradykinin receptor [1] = target: T1, B2 bradykinin receptor (Homo sapiens, UniProt P30411); assay: Displacement of [3H]-Bradykinin from human bradykinin B2 receptor expressed in CHO cells membrane after 60 mins by scintillation counting; assay type: cell membranes
T1 sequence (P30411 whole entry): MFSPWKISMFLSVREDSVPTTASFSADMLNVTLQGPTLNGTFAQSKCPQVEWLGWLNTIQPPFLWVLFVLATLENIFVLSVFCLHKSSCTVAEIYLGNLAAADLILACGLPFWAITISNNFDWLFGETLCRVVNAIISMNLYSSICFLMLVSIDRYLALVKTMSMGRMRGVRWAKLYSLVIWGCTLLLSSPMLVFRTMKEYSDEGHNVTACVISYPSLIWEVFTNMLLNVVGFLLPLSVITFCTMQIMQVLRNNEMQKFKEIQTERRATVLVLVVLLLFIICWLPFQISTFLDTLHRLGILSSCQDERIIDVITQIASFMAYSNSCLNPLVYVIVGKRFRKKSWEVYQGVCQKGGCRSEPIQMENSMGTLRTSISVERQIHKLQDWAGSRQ

B2 bradykinin receptor [2] = target: T1, B2 bradykinin receptor; assay: Antagonist activity at human bradykinin B2 receptor expressed in dhfr-deficient CHO cells assessed as inhibition of bradykinin-induced inositol monophosphate accumulation preincubated for 15 mins prior bradykinin induction measured after 40 mins by liquid scintillation spectrometry; assay type: functional, cell-based; settings: read-out: pA2 (converted)
Procedure, shortened: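 CHOdhfr-/hB2R cells (1.8×10^5/well) plated overnight at 37 °C, labelled 24 h with myo-[3H]inositol (1 uCi/well). Antagonist pre-incubation 15 min, then BK 1×10^-11 to 1×10^-5 M for 40 min at 37 °C in Hepes pH 7.4 buffer with 25 mM LiCl. IP1 radioactivity by liquid scintillation. Agonist curves fitted for EC50; pA2 = log(CR−1) − log[antagonist].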

Cavia porcellus = assay: Inhibition of bradykinin-induced bronchoconstriction in anesthetized Dunkin-Hartley guinea pig at […], it 5 mins prior bradykinin-induction for every 30 mins up to 210 mins; assay type: functional, organism-based
Procedure, shortened: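 Anaesthetized male Dunkin Hartley guinea pigs, 350–400 g. Compound given intratracheally, then repeated iv BK challenges (10 nmol/kg) with bronchoconstriction recorded.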

B2 bradykinin receptor [3] = target: T2, B2 bradykinin receptor (Cavia porcellus, UniProt O70526); assay: Antagonist activity at guinea pig bradykinin B2 receptor in longitudinal smooth muscle assessed as inhibition of bradykinin-induced contractile responses; assay type: functional; settings: read-out: pA2 (converted)
T2 sequence (O70526 whole entry): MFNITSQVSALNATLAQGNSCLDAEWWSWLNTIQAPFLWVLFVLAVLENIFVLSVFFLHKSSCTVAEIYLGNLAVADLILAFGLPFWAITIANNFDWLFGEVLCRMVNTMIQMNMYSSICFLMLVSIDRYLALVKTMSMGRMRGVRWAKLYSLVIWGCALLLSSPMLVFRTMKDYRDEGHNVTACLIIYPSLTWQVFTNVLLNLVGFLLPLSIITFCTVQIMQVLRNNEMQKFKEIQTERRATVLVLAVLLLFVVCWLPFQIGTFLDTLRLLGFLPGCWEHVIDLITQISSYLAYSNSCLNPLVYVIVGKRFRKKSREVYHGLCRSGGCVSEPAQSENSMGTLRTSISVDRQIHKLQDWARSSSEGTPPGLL

B1 bradykinin receptor = target: T3, B1 bradykinin receptor (Homo sapiens, UniProt P46663); assay: Displacement of [3H][desArg9]Lys-Bradykinin from human bradykinin B1 receptor expressed in CHO cells; assay type: cell-based
T3 sequence (P46663 whole entry): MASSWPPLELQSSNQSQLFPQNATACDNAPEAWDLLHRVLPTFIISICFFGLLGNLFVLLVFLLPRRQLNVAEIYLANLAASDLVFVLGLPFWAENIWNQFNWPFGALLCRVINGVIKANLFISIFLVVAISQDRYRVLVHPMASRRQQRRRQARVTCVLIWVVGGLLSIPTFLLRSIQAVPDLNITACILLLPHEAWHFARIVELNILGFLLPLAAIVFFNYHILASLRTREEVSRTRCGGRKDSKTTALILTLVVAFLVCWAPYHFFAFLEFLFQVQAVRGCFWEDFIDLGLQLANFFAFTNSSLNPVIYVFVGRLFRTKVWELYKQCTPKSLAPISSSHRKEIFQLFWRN

- Ki (B2 bradykinin receptor [1]): 0.0794 nM
- Kb (B2 bradykinin receptor [2]): 0.316 nM
- Kb (B2 bradykinin receptor [3]): 0.0631 nM
- Ki (B1 bradykinin receptor): > 10000 nM
SMILES: Cc1cc(C)c2cccc(OCc3c(Cl)ccc(S(=O)(=O)NC4(C(=O)N5CCN(C(=O)CCCC[N+](C)(C)C)CC5)CCOCC4)c3Cl)c2n1
- inhibition (Cavia porcellus): inactive
